Consider two compounds from paper PMC4136418 (Drug development and industrial pharmacy, 2013).

One may read the CC50 as the concentration at which the toxic effect on the cells reaches its halfway point. Read a high CC50 as better tolerance by the cells. In general, Papp refers to a coefficient for how fast a substance crosses the barrier. Higher therefore signals ready permeation. The efflux ratio is a quotient of directional permeabilities that is used to spot active efflux. For orientation: Papp A→B means how fast a substance crosses the layer from the apical side. A high value points to fast passage. Broadly, the EC50 is the concentration at which the effect is half-maximal. What is called solubility is the dissolved amount per volume that the medium holds. A high value points to a readily soluble substance.

Molecules are shown by their SMILES. ≈ marks a conversion by molar mass, not a printed value.

Data set [1] has as its system HIV-1. In kind it is cell-based. Particulars: for Anti-HIV activity: drug present at constant levels throughout the HIV infection process, 48 h.
The subject of data set [2] is HIV-1. It is filed as cell-based. The following applies: 16 h pretreatment, drug removed before HIV exposure.
The next data set can be described thus: Stability study. It is filed as physicochemical. The following applies: all test conditions: pH 3.0–9.0, 25, 40 or 65 °C, light, 0.02% hydrogen peroxide; up to 21 days.
Data set [3] in a line: In vitro cytotoxicity, MTT assay, CaSki cells. It is filed as cell-based. Particulars: human. The procedure, abridged: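 Cells are grown at 37 °C in 5% CO2 with 10% FBS and penicillin-streptomycin: A 431 in DMEM, CaSki in RPMI 1640. They are seeded at 1 × 10^4/well, grown 24 h, then exposed to 1 ng/ml–50 μg/ml compound for 24, 48 or 72 h. Fresh medium plus MTT (5 mg/ml solution) follows for 4 h. Formazan is dissolved in DMSO and read at 595 nm; n = 8.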
In general terms: Formazan colour is commonly taken as a measure of viable cells.

A short description of data set [4]: Transport across Caco-2 cell monolayers. It is filed as in vitro ADME, human. Particulars: human; for Papp A→B at 2 h, 25 μg/ml: Caco-2, Papp (a–b). A digest of the protocol:
(§1)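 Caco-2 cells (passages 27–32) are grown on 4.2 cm2 polycarbonate inserts and used on days 21–24 if TEER exceeds 600 Ωcm2. HBSS is buffered with […] (pH 5.5, 6.5) or HEPES (pH 7.4); monolayers are preincubated 20 min. The pH study uses 25 μg/ml apical, basolateral pH 7.4. Bidirectional runs use 2.5–250 μg/ml at pH 7.4. Incubation is 2 h at 37 °C with sampling to 120 min; HPLC gives Papp = (dQ/dt)/(A×C0); n = 3.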
A general note: Caco-2 monolayers are a common model of the intestinal barrier.

In a further data set the test system is Caco-2 cell monolayers. As to the kind of experiment: Transport across Caco-2 cell monolayers. It is filed as in vitro ADME, human. A digest of the protocol:
as §1

A further data set is described as follows: Dynamic vapor sorption. It is filed as physicochemical. Particulars: 25°C/80% RH. A digest of the protocol:
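Test compound powder (about 7 mg) is dried at 0% RH for at least 2 h at 40 °C. Sorption then runs isothermally at 25 °C, with RH stepped from 0 to 90% and back to 0%.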

The subject of a further data set is HIV. The following applies: cited from earlier work.
Data set [5] is described as follows: Human ectocervical tissue permeability study. In kind it is in vitro ADME.
Data set [6] in a line: Solubility in buffers, Vaginal Fluid Simulant and organic solvents. In kind it is physicochemical.

Regarding `CC(C)=CCOc1cc(NC(=S)c2ccoc2C)ccc1Cl` [UC781, reference compound], the Anti-HIV activity result in the data set with HIV-1 [1] was “highly potent inhibitors”. In addition, in the data set with HIV-1 [2], the “Protective or memory effect” value is reported as “substantial diminution of anti-HIV protection”.
On to `C#C[C@]1(CO)O[C@@H](n2cnc3c(N)nc(F)nc32)C[C@@H]1O` [EFdA, 4′-Ethynyl-2-fluoro-2′-deoxyadenosine], for which the “Selectivity index (CC50/EC50)” value with HIV-1 [1] (cell-based studies) is “greater than 1 × 10^3”. For the same compound, the Anti-HIV activity result with HIV-1 [1] is reported as “highly potent inhibitors”. Moreover, the “Potency relative to UC781” value with HIV-1 [1] (drug present throughout infection) is reported as “about two-fold more potent than UC781”. For the same compound, the Drug remaining in “Stability study” was greater than 95%. For the same compound, it took 47.8 ± 12.4 µg/mL (≈ 0.163 mM) to reach half-maximal cytotoxicity in data set [3] (CC50 at 48 h). Besides, it took 41.1 ± 8.78 µg/mL (≈ 0.14 mM) to reach half-maximal cytotoxicity in data set [3] (CC50 at 72 h). Also, the Papp at 2 h in [4] (Caco-2) was less than 1 ×10⁻⁶ cm/s. For the same compound, in [4] (Caco-2), the efflux ratio at 2 h, 25 μg/ml came out at 8.01. The efflux ratio at 2 h, 250 μg/ml in [4] (Caco-2) was 2.74. The Papp A→B at 2 h, 25 μg/ml in [4] (apical pH 5.5, basolateral pH 7.4) amounted to 0.367 ×10⁻⁶ cm/s; in data set [4] (apical pH 6.5, basolateral pH 7.4), 0.436 ×10⁻⁶ cm/s. Moreover, the Papp A→B at 2 h, 250 μg/ml in data set [4] (Caco-2, pH 7.4, Papp (a–b), 250 μg/ml, pH 7.4 both sides) was 0.595 ×10⁻⁶ cm/s. For the same compound, the “Absorptive transport (a–b), drug in receptor compartment” value in the data set with Caco-2 cell monolayers (2.5 μg/ml, pH 7.4, HPLC LOD 0.05 μg/ml) was “no EFdA was detected”. The “Papp (b-a), fold lower than low and medium concentration treatments” value in the data set with Caco-2 cell monolayers (high concentration group (250 μg/ml)) is listed as “about 2 fold”. Further, in “Dynamic vapor sorption”, the Moisture absorbed result was “approximately 10 % w/w”. Moreover, in the data set on HIV, the EC50 is roughly 70 pM. Moreover, in the data set with HIV-1 [2], the “Protective or memory effect” value is “retained anti-HIV protection similar to that seen when EFdA was present throughout the infection”. Moreover, in data set [5] (female, human, pH 7.4), the Papp at 6 h, 500 μg/ml was found to be 0.834 ×10⁻⁶ cm/s. Moreover, the “Tissue morphology after exposure” value in data set [5] (human ectocervical tissues pre- and post-treatment) was “lack of any significant morphological changes”. The solubility at 120 h in data set [6] (PBS, pH 6) was 799 ± 8.7 µg/mL (≈ 2.73 mM); in data set [6] (acid phthalate buffer, pH 3), 1510 ± 68.4 µg/mL (≈ 5.14 mM); in data set [6] (acid phthalate buffer, pH 4), 1360 ± 48.3 µg/mL (≈ 4.63 mM); in data set [6] (acid phthalate buffer, pH 4, aqueous buffer, thermodynamic from solid), 1620 ± 55.9 µg/mL (≈ 5.53 mM). In addition, in data set [6] (Vaginal Fluid Simulant, pH 4.2), the solubility stood at 887 µg/mL (≈ 3.03 mM). For the same compound, in data set [6] (from pH 6–9), the Change in solubility result is given as “no obvious change in solubility”. In data set [6] (pH 7.0 and 9.0), the “Change in solubility with increase in ionic strength” value is on record as “statistically significant decrease”.
